The source of these data is ChEMBL document CHEMBL1147875, “Novel 1-oxyl-2-substitutedphenyl-4,4,5,5-tetramethylimidazolines: synthesis, selectively analgesic action, and QSAR analysis” (2007).

The structures appear in SMILES notation.

For assay [1], the system named is Mus musculus. Kind of assay: Analgesic activity in ICR mouse assessed as pain threshold variation at 0.13 mmol/kg, ip after 30 mins by tail flick test. It is filed as functional. The method, boiled down:
(§1)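 Male ICR mice (25 2 g), 12/12 light/dark cycle, 21 2 °C, acclimated one day. Single ip injection in 0.2 ml saline with 0.01 ml DMSO and 0.02 ml Tween 80. Tail-flick pain threshold measured before dosing (BPT) and at 30 min intervals for 150 min. PTV = (post-dose threshold − BPT)/BPT, averaged per animal. Saline controls; ANOVA, p < 0.05.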

Assay [2] relates to Mus musculus. As to the kind of experiment: Analgesic activity in ICR mouse assessed as pain threshold variation at 0.13 mmol/kg, ip after 60 mins by tail flick test. The assay is classed as functional. Put shortly: as §1
Assay [3] has as its system Mus musculus. As to the kind of experiment: Analgesic activity in ICR mouse assessed as pain threshold variation at 0.13 mmol/kg, ip after 90 mins by tail flick test. The assay is classed as functional. Put shortly: as §1
For assay [4], the system named is Mus musculus. As to the kind of experiment: Analgesic activity in ICR mouse assessed as pain threshold variation at 0.13 mmol/kg, ip after 120 mins by tail flick test. It is filed as functional. The method, boiled down:
as §1

In assay [5] the test system is Mus musculus. Kind of assay: Analgesic activity in ICR mouse assessed as pain threshold variation at 0.13 mmol/kg, ip after 150 mins by tail flick test. It is filed as functional. The method, boiled down:
as §1

In assay [6] the test system is Mus musculus. Kind of assay: Effect on bleeding time in ICR mouse tail at 1.3 mmol/kg, ip after 5 mins. The assay is classed as functional. The method, boiled down: (§2)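 Mice given 1.30 mmol/kg body weight. Tail bleeding time measured before dosing and at 5, 15, 30 and 60 min after dosing. Saline as vehicle control.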
Assay [7] deals with Mus musculus. As to the kind of experiment: Effect on bleeding time in ICR mouse tail at 1.3 mmol/kg, ip after 15 mins. It is filed as functional. Put shortly: as §2
Assay [8] has as its system Mus musculus. Kind of assay: Effect on bleeding time in ICR mouse tail at 1.3 mmol/kg, ip after 30 mins. It is filed as functional. The method, boiled down: as §2
The subject of assay [9] is Mus musculus. Kind of assay: Effect on bleeding time in ICR mouse tail at 1.3 mmol/kg, ip after 60 mins. It is filed as functional. The method, boiled down: as §2
Assay [10] has as its system Aorta. Kind of assay: Vasorelaxant activity in rat aortic strips assessed as inhibition of noradrenaline-induced vasoconstriction at 500 umol/l. It is filed as functional. More on the design: scale not given: the % may be the effect or the level left.
Assay [11] deals with Aorta. Kind of assay: Vasorelaxant activity in rat aortic strips assessed as inhibition of noradrenaline-induced vasoconstriction at 100 umol/l. The assay is classed as functional. More on the design: scale not given: the % may be the effect or the level left.
In assay [12] the test system is Aorta. Kind of assay: Vasorelaxant activity in rat aortic strips assessed as inhibition of noradrenaline-induced vasoconstriction at 20 umol/l. The assay is classed as functional. More on the design: scale not given: the % may be the effect or the level left.
Assay [13] deals with Mus musculus. As to the kind of experiment: Analgesic activity in ICR mouse assessed as pain threshold variation at 0.013 mmol/kg, ip after 30 mins by tail flick test. The assay is classed as functional, organism-based. Put shortly: as §1
Assay [14] has as its system Mus musculus. As to the kind of experiment: Analgesic activity in ICR mouse assessed as pain threshold variation at 0.013 mmol/kg, ip after 60 mins by tail flick test. The assay is classed as functional, organism-based. The method, boiled down:
as §1

Assay [15] concerns Mus musculus. Kind of assay: Analgesic activity in ICR mouse assessed as pain threshold variation at 0.013 mmol/kg, ip after 90 mins by tail flick test. It is filed as functional, organism-based. The method, boiled down: as §1
In assay [16] the test system is Mus musculus. As to the kind of experiment: Analgesic activity in ICR mouse assessed as pain threshold variation at 0.013 mmol/kg, ip after 120 mins by tail flick test. It is filed as functional, organism-based. Put shortly:
as §1

For assay [17], the system named is Mus musculus. As to the kind of experiment: Analgesic activity in ICR mouse assessed as pain threshold variation at 0.013 mmol/kg, ip after 150 mins by tail flick test. The assay is classed as functional, organism-based. The method, boiled down: as §1
Assay [18] relates to Mus musculus. As to the kind of experiment: Analgesic activity in ICR mouse assessed as pain threshold variation at 0.0013 mmol/kg, ip after 30 mins by tail flick test. The assay is classed as functional, organism-based. Put shortly:
as §1

The test system of assay [19] is Mus musculus. Kind of assay: Analgesic activity in ICR mouse assessed as pain threshold variation at 0.0013 mmol/kg, ip after 60 mins by tail flick test. The assay is classed as functional, organism-based. Put shortly:
as §1

In assay [20] the test system is Mus musculus. As to the kind of experiment: Analgesic activity in ICR mouse assessed as pain threshold variation at 0.0013 mmol/kg, ip after 90 mins by tail flick test. The assay is classed as functional, organism-based. The method, boiled down: as §1
Assay [21] has as its system Mus musculus. Kind of assay: Analgesic activity in ICR mouse assessed as pain threshold variation at 0.0013 mmol/kg, ip after 120 mins by tail flick test. The assay is classed as functional, organism-based. The method, boiled down:
as §1

Assay [22] concerns Mus musculus. As to the kind of experiment: Analgesic activity in ICR mouse assessed as pain threshold variation at 0.0013 mmol/kg, ip after 150 mins by tail flick test. It is filed as functional, organism-based. The method, boiled down:
as §1

Turning to `COc1ccc(C2=NC(C)(C)C(C)(C)N2[O])cc1`, the Activity with Mus musculus [1] worked out at 35.3; in the assay with Mus musculus [2], 103; in the assay on Mus musculus [3] it was 99.3; in the assay on Mus musculus [4], 68.7; in the assay on Mus musculus [5] it was 53; with Aorta [10], 35.1%. Moreover, the Activity stood at 23.1% with Aorta [11]; 6.88% in the assay with Aorta [12]; 25 with Mus musculus [13]; 89.7 with Mus musculus [14]; 82.5 in the assay on Mus musculus [15]; 50.2 with Mus musculus [16]. Also, the Activity in the assay on Mus musculus [17] turned out to be 34.4; in the assay with Mus musculus [18], 14.9; with Mus musculus [19], 55.2; with Mus musculus [20], 50.5; with Mus musculus [21], 38.4; in the assay on Mus musculus [22], 22.6. For the same molecule, the TIME was 0.0327 h in the assay on Mus musculus [6], 0.0324 h in the assay with Mus musculus [7], 0.0331 h in the assay with Mus musculus [8] and 0.0331 h in the assay with Mus musculus [9].
Regarding `CC1(C)N=C(c2cccc(O)c2)N([O])C1(C)C`, the Activity came to 49.6 with Mus musculus [1]; 50.3 in the assay on Mus musculus [2]; 54 in the assay on Mus musculus [3]; 72.7 in the assay on Mus musculus [4]; 70.8 in the assay with Mus musculus [5]; 35.7% with Aorta [10]. The Activity came out at 23% in the assay on Aorta [11]; 7.06% with Aorta [12]; 35.7 with Mus musculus [13]; 37.8 with Mus musculus [14]; 42.8 with Mus musculus [15]; 59.9 in the assay with Mus musculus [16]. For the same molecule, the Activity with Mus musculus [17] came to 52.1; in the assay with Mus musculus [18], 24.2; in the assay on Mus musculus [19], 25.6; in the assay with Mus musculus [20], 30.7; in the assay with Mus musculus [21] it was 35.2; in the assay on Mus musculus [22], 33.5. For the same molecule, the TIME is 0.033 h in the assay with Mus musculus [6], 0.0326 h with Mus musculus [7], 0.0331 h in the assay on Mus musculus [8] and 0.0326 h in the assay with Mus musculus [9].
For `CC1(C)N=C(c2ccccc2F)N([O])C1(C)C`, the Activity in the assay with Mus musculus [1] worked out at 62.2; with Mus musculus [2] it was 67.8; in the assay with Mus musculus [3], 63.3; in the assay with Mus musculus [4], 62; in the assay on Mus musculus [5] it was 86.8; in the assay on Aorta [10], 23.4%. Moreover, the Activity in the assay with Aorta [11] was found to be 14.9%; in the assay with Aorta [12], 5%; in the assay with Mus musculus [13] it was 49.3; in the assay on Mus musculus [14], 51.3; in the assay on Mus musculus [15], 50.7; with Mus musculus [16], 49.8. Further, the Activity in the assay with Mus musculus [17] stood at 64.5; with Mus musculus [18], 31.3; in the assay with Mus musculus [19], 33.5; in the assay on Mus musculus [20], 31.8; in the assay on Mus musculus [21], 30.4; with Mus musculus [22], 44.5. In addition, the TIME with Mus musculus [6] is 0.0331 h; in the assay with Mus musculus [7], 0.0329 h; with Mus musculus [8], 0.0328 h; with Mus musculus [9], 0.0326 h.
